Laboratory results reported in ChEMBL document CHEMBL1687785, “ampG gene of Pseudomonas aeruginosa and its role in β-lactamase expression” (2010).
≈ marks a conversion by molar mass, not a printed value.

Legend:
Assay type in all cases: functional
[1] = system: Pseudomonas aeruginosa; assay: Antimicrobial activity against Pseudomonas aeruginosa isolate 1 obtained from cystic fibrosis patients after 16 to 20 hrs by broth microdilution method in presence of 120 uM carbonyl cyanide m-chlorophenyl-hydrazone
Outline: (§1)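 CLSI broth microdilution in Mueller-Hinton broth with CCCP added from a 10 mM DMSO stock to 120 μM final, alongside 2-fold serial antibiotic dilutions. Inoculum from starter cultures grown to OD600 0.5. MIC is the lowest concentration preventing growth after 16-20 h at 37°C. Triplicate.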

[2] = system: Pseudomonas aeruginosa; assay: Antimicrobial activity against Pseudomonas aeruginosa isolate 1 obtained from cystic fibrosis patients after 16 to 20 hrs by broth microdilution method
Outline: (§2)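 CLSI broth microdilution: 2-fold serial antibiotic dilutions in Mueller-Hinton broth, inoculated with about 10^4 cells per 100 μl from starter cultures grown to OD600 0.5. MIC is the lowest concentration preventing growth after 16-20 h at 37°C. Triplicate.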

[3] = system: Pseudomonas aeruginosa; assay: Antimicrobial activity against Pseudomonas aeruginosa isolate 2 obtained from cystic fibrosis patients after 16 to 20 hrs by broth microdilution method in presence of 120 uM carbonyl cyanide m-chlorophenyl-hydrazone
Outline: (§3)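 CLSI broth microdilution in Mueller-Hinton broth with serial antibiotic dilutions. CCCP was added from a 10 mM DMSO stock to 120 μM final, then the bacterial culture was added as inoculum (about 10^4 cells from OD600 0.5 starter cultures). MIC was the lowest concentration preventing growth after 16 to 20 h at 37°C, run in triplicate.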

[4] = system: Pseudomonas aeruginosa; assay: Antimicrobial activity against Pseudomonas aeruginosa isolate 2 obtained from cystic fibrosis patients after 16 to 20 hrs by broth microdilution method
Outline: (§4)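 CLSI broth microdilution in Mueller-Hinton broth, serial 2-fold antibiotic dilutions. Inoculum about 10^4 cells per well, taken from starter cultures grown to OD600 0.5. MIC was the lowest antibiotic concentration preventing growth after 16 to 20 h at 37°C. Each MIC was determined in triplicate.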

[5] = system: Pseudomonas aeruginosa; assay: Antimicrobial activity against Pseudomonas aeruginosa isolate 3 obtained from cystic fibrosis patients after 16 to 20 hrs by broth microdilution method in presence of 120 uM carbonyl cyanide m-chlorophenyl-hydrazone; outline: as §3
[6] = system: Pseudomonas aeruginosa; assay: Antimicrobial activity against Pseudomonas aeruginosa isolate 3 obtained from cystic fibrosis patients after 16 to 20 hrs by broth microdilution method; outline: as §4
[7] = system: Pseudomonas aeruginosa; assay: Antimicrobial activity against Pseudomonas aeruginosa isolate 4 obtained from cystic fibrosis patients after 16 to 20 hrs by broth microdilution method in presence of 120 uM carbonyl cyanide m-chlorophenyl-hydrazone; outline: as §3
[8] = system: Pseudomonas aeruginosa; assay: Antimicrobial activity against Pseudomonas aeruginosa isolate 4 obtained from cystic fibrosis patients after 16 to 20 hrs by broth microdilution method; outline: as §4
[9] = system: Pseudomonas aeruginosa; assay: Antimicrobial activity against Pseudomonas aeruginosa isolate 5 obtained from cystic fibrosis patients after 16 to 20 hrs by broth microdilution method in presence of 120 uM carbonyl cyanide m-chlorophenyl-hydrazone; outline: as §3
[10] = system: Pseudomonas aeruginosa; assay: Antimicrobial activity against Pseudomonas aeruginosa isolate 5 obtained from cystic fibrosis patients after 16 to 20 hrs by broth microdilution method; outline: as §4
[11] = system: Pseudomonas aeruginosa; assay: Antimicrobial activity against Pseudomonas aeruginosa isolate 6 obtained from cystic fibrosis patients after 16 to 20 hrs by broth microdilution method in presence of 120 uM carbonyl cyanide m-chlorophenyl-hydrazone; outline: as §3
[12] = system: Pseudomonas aeruginosa; assay: Antimicrobial activity against Pseudomonas aeruginosa isolate 6 obtained from cystic fibrosis patients after 16 to 20 hrs by broth microdilution method; outline: as §4
[13] = system: Pseudomonas aeruginosa; assay: Antimicrobial activity against Pseudomonas aeruginosa isolate 7 obtained from cystic fibrosis patients after 16 to 20 hrs by broth microdilution method in presence of 120 uM carbonyl cyanide m-chlorophenyl-hydrazone; outline: as §3
[14] = system: Pseudomonas aeruginosa; assay: Antimicrobial activity against Pseudomonas aeruginosa isolate 7 obtained from cystic fibrosis patients after 16 to 20 hrs by broth microdilution method; outline: as §4
[15] = system: Pseudomonas aeruginosa; assay: Antimicrobial activity against Pseudomonas aeruginosa isolate 8 obtained from cystic fibrosis patients after 16 to 20 hrs by broth microdilution method in presence of 120 uM carbonyl cyanide m-chlorophenyl-hydrazone; outline: as §3
[16] = system: Pseudomonas aeruginosa; assay: Antimicrobial activity against Pseudomonas aeruginosa isolate 8 obtained from cystic fibrosis patients after 16 to 20 hrs by broth microdilution method; outline: as §4
[17] = system: Pseudomonas aeruginosa; assay: Antimicrobial activity against Pseudomonas aeruginosa isolate 9 obtained from cystic fibrosis patients after 16 to 20 hrs by broth microdilution method in presence of 120 uM carbonyl cyanide m-chlorophenyl-hydrazone; outline: as §3
[18] = system: Pseudomonas aeruginosa; assay: Antimicrobial activity against Pseudomonas aeruginosa isolate 9 obtained from cystic fibrosis patients after 16 to 20 hrs by broth microdilution method; outline: as §4
[19] = system: Pseudomonas aeruginosa; assay: Antimicrobial activity against Pseudomonas aeruginosa isolate 10 obtained from cystic fibrosis patients after 16 to 20 hrs by broth microdilution method in presence of 120 uM carbonyl cyanide m-chlorophenyl-hydrazone; outline: as §1
[20] = system: Pseudomonas aeruginosa; assay: Antimicrobial activity against Pseudomonas aeruginosa isolate 10 obtained from cystic fibrosis patients after 16 to 20 hrs by broth microdilution method; outline: as §2
[21] = system: Pseudomonas aeruginosa; assay: Antimicrobial activity against Pseudomonas aeruginosa isolate 11 obtained from cystic fibrosis patients after 16 to 20 hrs by broth microdilution method in presence of 120 uM carbonyl cyanide m-chlorophenyl-hydrazone; outline: as §1
[22] = system: Pseudomonas aeruginosa; assay: Antimicrobial activity against Pseudomonas aeruginosa isolate 11 obtained from cystic fibrosis patients after 16 to 20 hrs by broth microdilution method; outline: as §2
[23] = system: Pseudomonas aeruginosa; assay: Antimicrobial activity against Pseudomonas aeruginosa isolate 12 obtained from cystic fibrosis patients after 16 to 20 hrs by broth microdilution method; outline: as §2
[24] = system: Pseudomonas aeruginosa; assay: Antimicrobial activity against Pseudomonas aeruginosa isolate 12 obtained from cystic fibrosis patients after 16 to 20 hrs by broth microdilution method in presence of 120 uM carbonyl cyanide m-chlorophenyl-hydrazone; outline: as §1
[25] = system: Pseudomonas aeruginosa; assay: Antimicrobial activity against Pseudomonas aeruginosa isolate 13 obtained from cystic fibrosis patients after 16 to 20 hrs by broth microdilution method in presence of 120 uM carbonyl cyanide m-chlorophenyl-hydrazone; outline: as §1
[26] = system: Pseudomonas aeruginosa; assay: Antimicrobial activity against Pseudomonas aeruginosa isolate 13 obtained from cystic fibrosis patients after 16 to 20 hrs by broth microdilution method; outline: as §2
[27] = system: Pseudomonas aeruginosa; assay: Antimicrobial activity against Pseudomonas aeruginosa isolate 14 obtained from cystic fibrosis patients after 16 to 20 hrs by broth microdilution method in presence of 120 uM carbonyl cyanide m-chlorophenyl-hydrazone; outline: as §1
[28] = system: Pseudomonas aeruginosa; assay: Antimicrobial activity against Pseudomonas aeruginosa isolate 14 obtained from cystic fibrosis patients after 16 to 20 hrs by broth microdilution method; outline: as §2
[29] = system: Pseudomonas aeruginosa; assay: Antimicrobial activity against Pseudomonas aeruginosa isolate 15 obtained from cystic fibrosis patients after 16 to 20 hrs by broth microdilution method in presence of 120 uM carbonyl cyanide m-chlorophenyl-hydrazone; outline: as §1
[30] = system: Pseudomonas aeruginosa; assay: Antimicrobial activity against Pseudomonas aeruginosa isolate 15 obtained from cystic fibrosis patients after 16 to 20 hrs by broth microdilution method; outline: as §2
[31] = system: Pseudomonas aeruginosa; assay: Antimicrobial activity against Pseudomonas aeruginosa isolate 16 obtained from cystic fibrosis patients after 16 to 20 hrs by broth microdilution method in presence of 120 uM carbonyl cyanide m-chlorophenyl-hydrazone; outline: as §1
[32] = system: Pseudomonas aeruginosa; assay: Antimicrobial activity against Pseudomonas aeruginosa isolate 16 obtained from cystic fibrosis patients after 16 to 20 hrs by broth microdilution method; outline: as §2
[33] = system: Pseudomonas aeruginosa; assay: Antimicrobial activity against Pseudomonas aeruginosa isolate 17 obtained from cystic fibrosis patients after 16 to 20 hrs by broth microdilution method in presence of 120 uM carbonyl cyanide m-chlorophenyl-hydrazone; outline: as §3
[34] = system: Pseudomonas aeruginosa; assay: Antimicrobial activity against Pseudomonas aeruginosa isolate 17 obtained from cystic fibrosis patients after 16 to 20 hrs by broth microdilution method; outline: as §4
[35] = system: Pseudomonas aeruginosa; assay: Antimicrobial activity against Pseudomonas aeruginosa isolate 18 obtained from cystic fibrosis patients after 16 to 20 hrs by broth microdilution method in presence of 120 uM carbonyl cyanide m-chlorophenyl-hydrazone; outline: as §3
[36] = system: Pseudomonas aeruginosa; assay: Antimicrobial activity against Pseudomonas aeruginosa isolate 18 obtained from cystic fibrosis patients after 16 to 20 hrs by broth microdilution method; outline: as §4

SMILES | MIC [1] | MIC [2] | MIC [3] | MIC [4] | MIC [5] | MIC [6] | MIC [7] | MIC [8] | MIC [9] | MIC [10] | MIC [11] | MIC [12] | MIC [13] | MIC [14] | MIC [15] | MIC [16] | MIC [17] | MIC [18] | MIC [19] | MIC [20] | also measured
O=C(N[C@H](CO)[C@H](O)c1ccc([N+](=O)[O-])cc1)C(Cl)Cl [CHLORAMPHENICOL] | 64 µg/mL | 256 µg/mL (≈ 792 µM) | 256 µg/mL | 256 µg/mL (≈ 792 µM) | 64 µg/mL | 256 µg/mL (≈ 792 µM) | 32 µg/mL | 32 µg/mL (≈ 99 µM) | 32 µg/mL | 32 µg/mL (≈ 99 µM) | 8 µg/mL | 8 µg/mL (≈ 24.8 µM) | 8 µg/mL | 8 µg/mL (≈ 24.8 µM) | 32 µg/mL | 32 µg/mL (≈ 99 µM) | 16 µg/mL | 16 µg/mL (≈ 49.5 µM) | 8 µg/mL | 32 µg/mL (≈ 99 µM) | MIC [21]: 32 µg/mL; MIC [22]: 32 µg/mL (≈ 99 µM); MIC [23]: 8 µg/mL (≈ 24.8 µM); MIC [24]: 8 µg/mL; MIC [25]: 8 µg/mL; MIC [26]: 32 µg/mL (≈ 99 µM); MIC [27]: 8 µg/mL; MIC [28]: 16 µg/mL (≈ 49.5 µM); MIC [29]: 8 µg/mL; MIC [30]: 8 µg/mL (≈ 24.8 µM); MIC [31]: 8 µg/mL; MIC [32]: 8 µg/mL (≈ 24.8 µM); MIC [33]: 8 µg/mL; MIC [34]: 8 µg/mL (≈ 24.8 µM); MIC [35]: 32 µg/mL; MIC [36]: 32 µg/mL (≈ 99 µM)
CN(C)[C@@H]1C(O)=C(C(N)=O)C(=O)[C@@]2(O)C(O)=C3C(=O)c4c(O)cccc4[C@@](C)(O)[C@H]3C[C@@H]12 [TETRACYCLINE] | 8 µg/mL | 8 µg/mL (≈ 18 µM) | 8 µg/mL | 8 µg/mL (≈ 18 µM) | 8 µg/mL | 8 µg/mL (≈ 18 µM) | 8 µg/mL | 8 µg/mL (≈ 18 µM) | 8 µg/mL | 8 µg/mL (≈ 18 µM) | 8 µg/mL | 8 µg/mL (≈ 18 µM) | 8 µg/mL | 8 µg/mL (≈ 18 µM) | 8 µg/mL | 16 µg/mL (≈ 36 µM) | 8 µg/mL | 8 µg/mL (≈ 18 µM) | 8 µg/mL | 8 µg/mL (≈ 18 µM) | MIC [21]: 8 µg/mL; MIC [22]: 8 µg/mL (≈ 18 µM); MIC [23]: 8 µg/mL (≈ 18 µM); MIC [24]: 8 µg/mL; MIC [25]: 8 µg/mL; MIC [26]: 8 µg/mL (≈ 18 µM); MIC [27]: 8 µg/mL; MIC [28]: 8 µg/mL (≈ 18 µM); MIC [29]: 8 µg/mL; MIC [30]: 8 µg/mL (≈ 18 µM); MIC [31]: 8 µg/mL; MIC [32]: 8 µg/mL (≈ 18 µM); MIC [33]: 8 µg/mL; MIC [34]: 8 µg/mL (≈ 18 µM); MIC [35]: 8 µg/mL; MIC [36]: 16 µg/mL (≈ 36 µM)
